Experimental data: paper PMC3790647 (Clinical cancer research : an official journal of the …, 2013)

Tests used:
histone H4 acetylation = experiment: Histone H4 acetylation in PBMC by Western blotting; assay type: in vivo, human; conditions: 800 mg dose level
[1] = tested on: patients with advanced solid tumors; experiment: Safety and tolerability, first-in-human dose escalation; assay type: in vivo; conditions: for Total number of AEs at each dose level: treatment-related clinical AEs
Method in brief: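 Open-label 3+3 escalation: oral once-daily dosing on days 1–5 every 14 days at 100, 200, 400, 600 and 800 mg, with 3–6 patients per level and 4 cycles. Adverse events were graded by NCI-CTC-AE v3.0 from first dose to 30 days after last dose. DLTs were assessed over the first 14 days. Evaluable patients had five consecutive doses plus safety evaluations over nine days.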

CN(C)Cc1ccc(S(=O)(=O)n2ccc(/C=C/C(=O)NO)c2)cc1 [resminostat]
Median increase of histone H4 acetylation level (histone H4 acetylation): 10 fold | Dysgeusia, treatment-related, patients by maximum grade ([1]; 100 mg (N=3), grade 1): 1 | Fatigue, treatment-related, patients by maximum grade ([1]; 100 mg (N=3), grade 1): 1 | Total number of AEs at each dose level ([1]; 100 mg (N=3)): 2 | Nausea, treatment-related, patients by maximum grade ([1]; 200 mg (N=3), grade 1): 1 | ALT increase, treatment-related, patients by maximum grade ([1]; 200 mg (N=3), grade 2): 1 | Total number of AEs at each dose level ([1]; 200 mg (N=3)): 2 | Arrhythmia, treatment-related, patients by maximum grade ([1]; 400 mg (N=3), grade 1): 1 | Thrombocytopenia, treatment-related, patients by maximum grade ([1]; 400 mg (N=3), grade 1): 1 | Nausea, treatment-related, patients by maximum grade ([1]; 400 mg (N=3), grade 2): 2 | Total number of AEs at each dose level ([1]; 400 mg (N=3)): 4 | Anorexia, treatment-related, patients by maximum grade ([1]; 600 mg (N=3), grade 1): 1 | Depression, treatment-related, patients by maximum grade ([1]; 600 mg (N=3), grade 1): 1 | Diarrhea, treatment-related, patients by maximum grade ([1]; 600 mg (N=3), grade 1): 1 | Dysgeusia, treatment-related, patients by maximum grade ([1]; 600 mg (N=3), grade 1): 1 | Fatigue, treatment-related, patients by maximum grade ([1]; 600 mg (N=3), grade 1): 1 | Nausea, treatment-related, patients by maximum grade ([1]; 600 mg (N=3), grade 1): 3 | Vomiting, treatment-related, patients by maximum grade ([1]; 600 mg (N=3), grade 1): 2 | Anemia, treatment-related, patients by maximum grade ([1]; 600 mg (N=3), grade 2): 1 | Fatigue, treatment-related, patients by maximum grade ([1]; 600 mg (N=3), grade 2): 1 | Anorexia, treatment-related, patients by maximum grade ([1]; 800 mg (N=7), grade 1): 3 | Dysgeusia, treatment-related, patients by maximum grade ([1]; 800 mg (N=7), grade 1): 1 | Electrocardiogram QT prolongation, treatment-related, patients by maximum grade ([1]; 800 mg (N=7), grade 1): 1 | Epistaxis, treatment-related, patients by maximum grade ([1]; 800 mg (N=7), grade 1): 1 | Fatigue, treatment-related, patients by maximum grade ([1]; 800 mg (N=7), grade 1): 1 | Hypokalemia, treatment-related, patients by maximum grade ([1]; 800 mg (N=7), grade 1): 1 | Nausea, treatment-related, patients by maximum grade ([1]; 800 mg (N=7), grade 1): 4 | Vomiting, treatment-related, patients by maximum grade ([1]; 800 mg (N=7), grade 1): 2 | Weight decrease, treatment-related, patients by maximum grade ([1]; 800 mg (N=7), grade 1): 1 | AST increase, treatment-related, patients by maximum grade ([1]; 800 mg (N=7), grade 2): 1 | Anorexia, treatment-related, patients by maximum grade ([1]; 800 mg (N=7), grade 2): 1 | Diarrhea, treatment-related, patients by maximum grade ([1]; 800 mg (N=7), grade 2): 1 | Dysgeusia, treatment-related, patients by maximum grade ([1]; 800 mg (N=7), grade 2): 1 | Fatigue, treatment-related, patients by maximum grade ([1]; 800 mg (N=7), grade 2): 3 | Nausea, treatment-related, patients by maximum grade ([1]; 800 mg (N=7), grade 2): 2 | Vomiting, treatment-related, patients by maximum grade ([1]; 800 mg (N=7), grade 2): 2 | Weight decrease, treatment-related, patients by maximum grade ([1]; 800 mg (N=7), grade 2): 1 | ALT increase, treatment-related, patients by maximum grade ([1]; 800 mg (N=7), grade 3): 1 | Fatigue, treatment-related, patients by maximum grade ([1]; 800 mg (N=7), grade 3): 1 | Nausea, treatment-related, patients by maximum grade ([1]; 800 mg (N=7), grade 3): 1 | Vomiting, treatment-related, patients by maximum grade ([1]; 800 mg (N=7), grade 3): 1 | Evaluable patients sustaining a DLT ([1]; 800 mg dose level, first cycle): 1 of 6 | AST abnormalities, share of all administered cycles ([1]; 68 cycles): 21% | Patients who omitted doses due to treatment-related AEs ([1]; N=19): 21% | Patients who underwent dose reductions due to treatment-related AEs ([1]; N=19): 21% | ALT increase, treatment-related, patients by maximum grade ([1]; Total (N=19), grade 1): 2 | AST increase, treatment-related, patients by maximum grade ([1]; Total (N=19), grade 1): 1 | Anemia, treatment-related, patients by maximum grade ([1]; Total (N=19), grade 1): 1 | Anorexia, treatment-related, patients by maximum grade ([1]; Total (N=19), grade 1): 4 | Arrhythmia, treatment-related, patients by maximum grade ([1]; Total (N=19), grade 1): 1 | Depression, treatment-related, patients by maximum grade ([1]; Total (N=19), grade 1): 1 | Diarrhea, treatment-related, patients by maximum grade ([1]; Total (N=19), grade 1): 1 | Dysgeusia, treatment-related, patients by maximum grade ([1]; Total (N=19), grade 1): 3 | Electrocardiogram QT prolongation, treatment-related, patients by maximum grade ([1]; Total (N=19), grade 1): 1 | Epistaxis, treatment-related, patients by maximum grade ([1]; Total (N=19), grade 1): 1 | Fatigue, treatment-related, patients by maximum grade ([1]; Total (N=19), grade 1): 3 | Hypokalemia, treatment-related, patients by maximum grade ([1]; Total (N=19), grade 1): 1 | Nausea, treatment-related, patients by maximum grade ([1]; Total (N=19), grade 1): 8 | Thrombocytopenia, treatment-related, patients by maximum grade ([1]; Total (N=19), grade 1): 1 | Vomiting, treatment-related, patients by maximum grade ([1]; Total (N=19), grade 1): 4 | Weight decrease, treatment-related, patients by maximum grade ([1]; Total (N=19), grade 1): 1 | Anorexia, treatment-related, patients by maximum grade ([1]; Total (N=19), grade 2): 1 | Diarrhea, treatment-related, patients by maximum grade ([1]; Total (N=19), grade 2): 1 | Dysgeusia, treatment-related, patients by maximum grade ([1]; Total (N=19), grade 2): 1 | Fatigue, treatment-related, patients by maximum grade ([1]; Total (N=19), grade 2): 4 | Nausea, treatment-related, patients by maximum grade ([1]; Total (N=19), grade 2): 4 | Vomiting, treatment-related, patients by maximum grade ([1]; Total (N=19), grade 2): 2 | Weight decrease, treatment-related, patients by maximum grade ([1]; Total (N=19), grade 2): 1 | Fatigue, treatment-related, patients by maximum grade ([1]; Total (N=19), grade 3): 1 | Nausea, treatment-related, patients by maximum grade ([1]; Total (N=19), grade 3): 1 | Vomiting, treatment-related, patients by maximum grade ([1]; Total (N=19), grade 3): 1 | Grade 4 treatment-related adverse events ([1]; all dose levels): No grade 4 treatment-related adverse event | Treatment-related deaths ([1]; all dose levels): No treatment-related deaths | Anemia regardless of causality, patients ([1]; all grades, N=19): 89% | GGT elevation regardless of causality, patients ([1]; all grades, N=19): 80%
